The text below walks through data of ChEMBL document CHEMBL1128486, “Farnesyl diphosphate-based inhibitors of Ras farnesyl protein transferase” (J Med Chem, 1995).

Each structure is given as a SMILES string. Bounds are passed on as bounds.

For one assay, the target named is Protein farnesyltransferase (Sus scrofa). As to the kind of experiment: Inhibition of pig brain farnesyl transferase. The note with it: read-out: I50.
Consider `CC(C)=CCC/C(C)=C/CC/C(C)=C/CNC(=O)C(CP(=O)(O)O)C(=O)O` (centres undefined), for which the IC50 worked out at 0.075 µM.

The target is the same in a further assay. As to the kind of experiment: Inhibition of pig brain farnesyl transferase. As to conditions: read-out: I50. The source holds these as a separate data set.
Take `CC(C)=CCC/C(C)=C/CC/C(C)=C/C(=O)N[C@H](CCC(=O)O)C(=O)O`: the IC50 was 30 µM.

In the case of `CC(C)=CCC/C(C)=C/CC/C(C)=C/C(=O)N[C@H](CP(=O)(O)O)C(=O)O`, the IC50 is 0.5 µM.

In the case of `CC(C)=CCC/C(C)=C/CC/C(C)=C/CN(C)C(=O)C(CP(=O)(O)O)C(=O)O` (centres undefined), the IC50 amounted to 0.53 µM.

As for `CC(C)=CCC/C(C)=C/CC/C(C)=C/C(=O)N[C@@H](CC(=O)O)C(=O)O`, the IC50 worked out at 12.6 µM.

With `CC(C)=CCC/C(C)=C/CC/C(C)=C/CCNC(=O)C(CP(=O)(O)O)C(=O)O` (centres undefined), the IC50 was found to be 17.8 µM.

On to `CC(C)=CCC/C(C)=C/CC/C(C)=C/CNC(=O)CCC(=O)O`, for which the IC50 is 220 µM.

For `CC(C)=CCC/C(C)=C/CC/C(C)=C/C(=O)N[C@@H](CCC(=O)O)C(=O)O`, the IC50 came out at 11.5 µM.

For the compound `CC(C)=CCC/C(C)=C/CC/C(C)=C/CC(=O)N[C@H](CP(=O)(O)O)C(=O)O`, the IC50 was 0.05 µM.

Turning to `CC(C)=CCC/C(C)=C/CC/C(C)=C/C(=O)N[C@@H](CP(=O)(O)O)C(=O)O`, the IC50 was 0.25 µM.

Consider `CC(C)=CCC/C(C)=C/CC/C(C)=C/C(=O)N[C@H](CC(=O)O)C(=O)O`, for which the IC50 turned out to be 25 µM.

With `CC(C)=CCC/C(C)=C/CC/C(C)=C/CC(=O)N[C@@H](CP(=O)(O)O)C(=O)O`, the IC50 came out at 1.7 µM.

On to `CC(C)=CCC/C(C)=C/CCC(C)(C)CCNC(=O)C(CP(=O)(O)O)C(=O)O` (centres undefined), for which the IC50 amounted to 55 µM.

Consider `CCCCCCCCCCCCNC(=O)C(CP(=O)(O)O)C(=O)O` (centres undefined), for which the IC50 is 9 µM.

The next assay addresses T1, Squalene synthase (Rattus norvegicus, UniProt Q02769).
T1 sequence (Q02769 whole entry): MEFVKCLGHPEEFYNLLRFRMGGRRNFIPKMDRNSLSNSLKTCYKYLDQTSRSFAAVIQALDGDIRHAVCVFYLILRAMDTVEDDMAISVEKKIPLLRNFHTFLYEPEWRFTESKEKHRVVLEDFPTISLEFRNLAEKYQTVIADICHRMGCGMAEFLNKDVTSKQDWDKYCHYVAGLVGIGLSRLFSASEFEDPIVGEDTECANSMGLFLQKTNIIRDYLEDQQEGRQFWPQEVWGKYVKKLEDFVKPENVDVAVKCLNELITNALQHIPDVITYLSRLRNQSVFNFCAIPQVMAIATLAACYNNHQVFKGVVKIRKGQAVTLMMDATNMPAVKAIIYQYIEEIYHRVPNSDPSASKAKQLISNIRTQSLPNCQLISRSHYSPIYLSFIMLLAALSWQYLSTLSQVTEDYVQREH
Briefly: Inhibition of squalene synthase. As to conditions: read-out: I50. An outline of the steps:
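Squalene synthetase was prepared from rat liver microsomes and used for I50 determination.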
Regarding `CC(C)=CCC/C(C)=C/CC/C(C)=C/CNC(=O)C(CP(=O)(O)O)C(=O)O` (centres undefined), the IC50 turned out to be 516 µM.

A further assay concerns the target Protein farnesyltransferase (Sus scrofa). Briefly: Inhibition of pig brain farnesyl transferase. As to conditions: read-out: I50. The source holds these as a separate data set.
Regarding `CC(C)=CCC/C(C)=C/CC/C(C)=C/CNC(=O)CCP(=O)(O)O`, the IC50 worked out at 4.6 µM.

Regarding `CC(C)=CCC/C(C)=C/CC/C(C)=C/CNC(=O)CP(=O)(O)O`, the IC50 worked out at 41.5 µM.

For the compound `CC(C)=CCC/C(C)=C/CC/C(C)=C/CNC(=O)CC(=O)O`, the IC50 is 115 µM.

Another assay deals with Mevalonate kinase (Rattus norvegicus, UniProt P17256). As to the kind of experiment: Inhibition of mevalonate kinase. As to conditions: read-out: I50. An outline of the steps: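 Mevalonate kinase was purified to homogeneity from rat liver and used for inhibition measurement.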
Chain of Mevalonate kinase (P17256 whole entry): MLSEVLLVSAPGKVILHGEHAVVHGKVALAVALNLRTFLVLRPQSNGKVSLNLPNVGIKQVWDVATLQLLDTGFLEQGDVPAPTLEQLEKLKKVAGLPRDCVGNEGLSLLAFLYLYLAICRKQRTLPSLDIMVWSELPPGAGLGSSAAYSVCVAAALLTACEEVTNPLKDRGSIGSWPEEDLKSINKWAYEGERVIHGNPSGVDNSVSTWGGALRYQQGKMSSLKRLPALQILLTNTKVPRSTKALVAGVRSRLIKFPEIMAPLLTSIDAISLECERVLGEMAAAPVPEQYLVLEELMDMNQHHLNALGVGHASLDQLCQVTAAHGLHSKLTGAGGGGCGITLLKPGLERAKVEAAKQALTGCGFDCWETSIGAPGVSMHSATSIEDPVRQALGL
Turning to `CC(C)=CCC/C(C)=C/CC/C(C)=C/CNC(=O)C(CP(=O)(O)O)C(=O)O` (centres undefined), the IC50 is over 200 µM.
